According to ChEMBL document CHEMBL3774332, “Synthesis, biological evaluation and molecular modeling of pseudo-peptides based statine as inhibitors for human tissue kallikrein 5” (Eur J Med Chem, 2016):
Active and inactive are the calls of the source. The calls are words filed in the database; no cut-off is given here.

Key:
Kallikrein-5 [1] = biological target: T1, Kallikrein-5 (Homo sapiens, UniProt Q9Y337); test: Inhibition of human KLK5 using Abz-KLRSSKQ-EDDnp as substrate preincubated for 5 mins followed by substrate addition by spectrofluorimetric analysis
T1 sequence (Q9Y337 whole entry): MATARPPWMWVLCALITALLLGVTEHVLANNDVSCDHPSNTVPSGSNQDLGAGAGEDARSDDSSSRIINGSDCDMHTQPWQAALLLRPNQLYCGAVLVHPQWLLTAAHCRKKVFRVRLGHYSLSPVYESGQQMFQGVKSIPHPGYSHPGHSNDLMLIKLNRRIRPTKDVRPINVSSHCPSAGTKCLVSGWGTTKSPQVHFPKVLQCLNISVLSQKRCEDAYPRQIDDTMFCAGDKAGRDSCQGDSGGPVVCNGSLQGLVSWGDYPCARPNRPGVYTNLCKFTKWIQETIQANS
Method in brief: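 Assay in 50 mM Tris–HCl, pH 7.5, with 0.02 µg human KLK5 and inhibitor incubated 5 min at 37°C before adding Abz-KLRSSKQ-EDDnp. Fluorescence was read at ex 320 nm, em 420 nm. IC50 came from rates at five or more inhibitor concentrations across 0.01–1.0 µM. Values are means ± SD of three independent experiments.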

[2] = Solubility in aqueous buffer solution at >1 uM; format: physicochemical
Method in brief: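 Solubility was tested in the aqueous assay buffer (50 mM Tris–HCl, pH 7.5) before enzymatic assays, at concentrations above 1.0 µM.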

[3] = biological target: Kallikrein-5 (Homo sapiens) (UniProt Q9Y337); test: Inhibition of human KLK5 using Abz-KLRSSKQ-EDDnp as substrate at 10 uM preincubated for 5 mins followed by substrate addition by spectrofluorimetric analysis
Method in brief: (§1)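 Residual-activity screen in 50 mM Tris–HCl, pH 7.5. Compound stocks in DMSO:H2O 1:1 were diluted to 10 µM final, and in some runs raised to 100 µM. Inhibitor was incubated with enzyme for 5 min at 37°C. Substrate was then added: Abz-KLRSSKQ-EDDnp for KLK1, KLK5 and KLK6, or Abz-KLYSSKQ-EDDnp for KLK7. Fluorescence was read at ex 320 nm, em 420 nm and compared with an inhibitor-free control.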

[4] = biological target: Kallikrein-1 (Homo sapiens) (UniProt P06870); test: Inhibition of human KLK1 using Abz-KLRSSKQ-EDDnp as substrate at 10 uM preincubated for 5 mins followed by substrate addition by spectrofluorimetric analysis; method in brief: as §1
Sequence of Kallikrein-1 (Homo sapiens) (P06870 25-262 limits assumed): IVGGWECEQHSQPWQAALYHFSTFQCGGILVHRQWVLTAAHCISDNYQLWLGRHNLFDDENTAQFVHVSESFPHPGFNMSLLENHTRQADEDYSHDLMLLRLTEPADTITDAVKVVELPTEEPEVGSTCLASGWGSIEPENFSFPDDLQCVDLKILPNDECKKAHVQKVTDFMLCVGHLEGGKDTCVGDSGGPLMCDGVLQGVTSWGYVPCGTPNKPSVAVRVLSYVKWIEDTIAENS

[5] = biological target: Kallikrein-6 (Homo sapiens) (UniProt Q92876); test: Inhibition of human KLK6 using Abz-KLRSSKQ-EDDnp as substrate at 10 uM preincubated for 5 mins followed by substrate addition by spectrofluorimetric analysis; method in brief: as §1
[6] = biological target: Kallikrein-7 (Homo sapiens) (UniProt P49862); test: Inhibition of human KLK7 using Abz-KLYSSKQ-EDDnp as substrate at 10 uM preincubated for 5 mins followed by substrate addition by spectrofluorimetric analysis; method in brief: as §1
Sequence of Kallikrein-7 (Homo sapiens) (P49862 30-253 limits assumed): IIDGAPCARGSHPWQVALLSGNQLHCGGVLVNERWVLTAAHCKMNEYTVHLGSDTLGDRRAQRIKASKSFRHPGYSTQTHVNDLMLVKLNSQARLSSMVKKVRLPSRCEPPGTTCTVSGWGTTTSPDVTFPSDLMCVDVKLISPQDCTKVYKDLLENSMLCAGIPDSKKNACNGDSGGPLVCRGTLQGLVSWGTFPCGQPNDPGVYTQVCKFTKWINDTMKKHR

Kallikrein-5 [7] = biological target: T1, Kallikrein-5; test: Competitive inhibition of human KLK5 using Abz-KLRSSKQ-EDDnp as substrate preincubated for 5 mins followed by substrate addition by Lineweaver-Burk plot analysis
Method in brief: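 Human KLK5 (0.02 µg) was preincubated with inhibitor for 5 min at 37°C in 50 mM Tris–HCl, pH 7.5. Reaction was started with FRET substrate Abz-KLRSSKQ-EDDnp and read by fluorescence (ex 320 nm, em 420 nm). Initial rates were measured without inhibitor and at four inhibitor concentrations. Ki was taken as the x-intercept of 1/V0 versus inhibitor concentration at constant substrate. Mode was assigned from Lineweaver–Burk plots.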

[8] = biological target: Kallikrein-5 (Homo sapiens) (UniProt Q9Y337); test: Inhibition of human KLK5 using Abz-KLRSSKQ-EDDnp as substrate at 10 to 100 uM preincubated for 5 mins followed by substrate addition by spectrofluorimetric analysis; method in brief: as §1
[9] = biological target: Kallikrein-6 (Homo sapiens) (UniProt Q92876); test: Inhibition of human KLK6 using Abz-KLRSSKQ-EDDnp as substrate at 10 to 100 uM preincubated for 5 mins followed by substrate addition by spectrofluorimetric analysis; method in brief: as §1
[10] = biological target: Kallikrein-1 (Homo sapiens) (UniProt P06870); test: Inhibition of human KLK1 using Abz-KLRSSKQ-EDDnp as substrate at 10 to 100 uM preincubated for 5 mins followed by substrate addition by spectrofluorimetric analysis; method in brief: as §1
[11] = biological target: Kallikrein-7 (Homo sapiens) (UniProt P49862); test: Inhibition of human KLK7 using Abz-KLYSSKQ-EDDnp as substrate at 10 to 100 uM preincubated for 5 mins followed by substrate addition by spectrofluorimetric analysis; method in brief: as §1
[12] = biological target: Kallikrein-5 (Homo sapiens) (UniProt Q9Y337); test: Inhibition of human KLK5 using Abz-KLRSSKQ-EDDnp as substrate at >1 uM preincubated for 5 mins followed by substrate addition by spectrofluorimetric analysis
[13] = biological target: Kallikrein-1 (Homo sapiens) (UniProt P06870); test: Inhibition of human KLK1 using Abz-KLRSSKQ-EDDnp as substrate at >1 uM preincubated for 5 mins followed by substrate addition by spectrofluorimetric analysis
[14] = biological target: Kallikrein-6 (Homo sapiens) (UniProt Q92876); test: Inhibition of human KLK6 using Abz-KLRSSKQ-EDDnp as substrate at >1 uM preincubated for 5 mins followed by substrate addition by spectrofluorimetric analysis
[15] = biological target: Kallikrein-7 (Homo sapiens) (UniProt P49862); test: Inhibition of human KLK7 using Abz-KLYSSKQ-EDDnp as substrate at >1 uM preincubated for 5 mins followed by substrate addition by spectrofluorimetric analysis

| Structure (SMILES) | IC50 (Kallikrein-5 [1]) | solubility [2] | inhibition [3] | inhibition [4] | inhibition [5] | inhibition [6] | Ki (Kallikrein-5 [7]) | inhibition [8] | inhibition [9] | inhibition [10] | inhibition [11] | inhibition [12] | inhibition [13] | inhibition [14] | inhibition [15] |
| --- | --- | --- | --- | --- | --- | --- | --- | --- | --- | --- | --- | --- | --- | --- | --- |
| COC(=O)[C@@H]1CCCN1C(=O)C[C@H](O)[C@H](Cc1ccccc1)NC(=O)OC(C)(C)C | 122 nM | soluble | Active | inactive | inactive | inactive | 130 nM | – | – | – | – | – | – | – | – |
| CC(C)[C@H](NC(=O)C[C@H](O)[C@H](Cc1ccccc1)NC(=O)OC(C)(C)C)C(=O)O | – | soluble | – | – | – | – | – | inactive | inactive | inactive | inactive | – | – | – | – |
| CC(C)(C)OC(=O)N[C@@H](Cc1ccccc1)[C@@H](O)CC(=O)N[C@@H](Cc1ccccc1)C(=O)O | – | soluble | – | – | – | – | – | inactive | inactive | inactive | inactive | – | – | – | – |
| COC(=O)[C@H](Cc1ccccc1)NC(=O)C[C@H](O)[C@H](Cc1ccccc1)NC(=O)OC(C)(C)C | 112 nM | soluble | Active | inactive | inactive | inactive | 120 nM | – | – | – | – | – | – | – | – |
| CC(C)(C)OC(=O)N[C@@H](Cc1ccccc1)[C@@H](O)CC(=O)N1CCC[C@H]1C(=O)O | – | soluble | – | – | – | – | – | inactive | inactive | inactive | inactive | – | – | – | – |
| COC(=O)[C@@H](NC(=O)C[C@H](O)[C@H](Cc1ccccc1)NC(=O)OC(C)(C)C)C(C)C | 115 nM | soluble | Active | inactive | inactive | inactive | 130 nM | – | – | – | – | – | – | – | – |
| CC(C)(C)OC(=O)N[C@@H](Cc1ccccc1)[C@@H](O)CC(=O)N1CCC[C@H]1C(=O)N[C@H]1CO[C@H]2[C@@H]1OC[C@H]2OCc1ccccc1 | – | Insoluble | – | – | – | – | – | – | – | – | – | inactive | inactive | inactive | inactive |
| CC(C)[C@H](NC(=O)C[C@H](O)[C@H](Cc1ccccc1)NC(=O)OC(C)(C)C)C(=O)N[C@H]1CO[C@H]2[C@@H]1OC[C@H]2OCc1ccccc1 | – | Insoluble | – | – | – | – | – | – | – | – | – | inactive | inactive | inactive | inactive |
| CC(C)(C)OC(=O)N[C@@H](Cc1ccccc1)[C@@H](O)CC(=O)N[C@@H](Cc1ccccc1)C(=O)N[C@H]1CO[C@H]2[C@@H]1OC[C@H]2OCc1ccccc1 | – | Insoluble | – | – | – | – | – | – | – | – | – | inactive | inactive | inactive | inactive |
